Screens deposited in PubChem BioAssay by several laboratories.
DDE Tn6 FP inh = inhibitors of Tn6 peptide binding to fibrin DD(E), primary screen, biochemical, fluorescence polarization, human fibrin, Tn6 probe; AID 720509, 2013; inhibition, % at 8.3 µM; 370,000 compounds, 0.21% hits; Fibrin DD(E) TRITC-Tn6 fluorescence polarization displacement; Fibrinogen beta chain (Homo sapiens), P02675;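 active = inhibition above a per-campaign cutoff: mean of compounds within control limits plus 3 SD, cut at about 15% in these data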;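 also: 0% = median of all compound wells on the plate and 100% = blocking peptide control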
Target sequence (P02675 whole entry, looked up): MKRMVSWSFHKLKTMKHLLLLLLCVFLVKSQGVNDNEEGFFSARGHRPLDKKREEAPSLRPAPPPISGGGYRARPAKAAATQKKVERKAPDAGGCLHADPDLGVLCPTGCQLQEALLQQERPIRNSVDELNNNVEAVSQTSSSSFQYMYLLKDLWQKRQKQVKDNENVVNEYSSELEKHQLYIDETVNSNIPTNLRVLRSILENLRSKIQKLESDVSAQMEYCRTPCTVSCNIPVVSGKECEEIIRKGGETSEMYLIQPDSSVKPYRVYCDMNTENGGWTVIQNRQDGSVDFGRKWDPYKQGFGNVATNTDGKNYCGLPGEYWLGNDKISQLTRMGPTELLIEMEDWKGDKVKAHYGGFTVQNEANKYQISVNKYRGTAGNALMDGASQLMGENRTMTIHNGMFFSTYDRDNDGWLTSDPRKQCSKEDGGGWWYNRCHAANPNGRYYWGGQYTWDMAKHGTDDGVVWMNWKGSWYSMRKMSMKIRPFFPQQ
PolyA inhibitor = polyadenylation inhibitors in yeast reporter cells, primary screen, luminescence, S. cerevisiae; 300,000 compounds, 0.02% hits; activity score, % at 12 µM; AID 1875, 2009; S. cerevisiae SKY197-pL101 polyadenylation reporter, beta-gal luminescence; efflux-impaired pdr1/pdr3 knockout yeast; score 100 = 6 SD above DMSO;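 active = lowest replicate activity score at least 50, where 100 means six control SD above control mean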;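 also: yeast exposed to compound for 9 h at 30 °C; higher score means more reporter readthrough which indicates perturbed polyadenylation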
MT1-MMP act inh = blockers of MT1-MMP proenzyme processing, primary screen, HT1080 RFP-PRO-GFP cells, GFP/RFP fluorescence. GFP/RFP ratio fluorescence, overnight; percent of plate control window, DMSO zero. GFP/RFP ratio change, % at 20 µM. 360,000 compounds, 0.061% hits;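 active = GFP/RFP ratio change of at least 30% with cell ATP level not reduced by more than half and red fluorescence within 50% of control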
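Assay system: HT1080 RFP-PRO-GFP cells. Benchmarks: DMSO vehicle wells and RFP-L50D-GFP reporter cell wells. Times: overnight cell settling, then overnight compound exposure, 37 °C, 5% CO2. Compound: 20 µM single dose, 1% DMSO. Read-out basis: GFP/RFP fluorescence ratio.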
SKN-1 block = suppressors of acrylamide-induced Pgst-4::GFP reporter in worms, primary screen, SKN-1 inhibitor project, whole organism, uHTS, GFP/RFP fluorescence ratio, strain VP596; inhibition, % at 21.8 µM; C. elegans VP596 Pgst-4::GFP/RFP ratio, 24 h; 360,000 compounds, 0.49% hits;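 active = interference check ratio from 0.5 to 1.5 plus GFP to RFP signal ratio inhibition reaching or exceeding a fixed threshold, cut at about 30% in these data, passing the limit was not always enough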
Tn7 DDE FP = inhibitors of Tn7 peptide binding to fibrin DD(E), primary screen, biochemical, fluorescence polarization, human fibrin, Tn7 probe; 370,000 compounds, 0.13% hits; AID 720508, 2013; inhibition, % at 8.3 µM; FP displacement of FITC-Tn7 peptide from fibrin DD(E); 0% = median of compound wells per plate;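 active = inhibition above the mean of compounds falling within the control limits plus 3 SD of them, cut at about 14% in these data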;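 also: 0% = plate median of compound wells and 100% = 10 µM Aha-Tn7 peptide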
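Assay system: Human clot-derived fibrin DD(E) complex | Buffer or medium: Tris/NaCl/CaCl2 buffer, pH 7.8 | Repeats: One replicate per compound | Benchmarks: Aha-Tn7 high control | Measure: % inhibition scaled between sample-field median and high-control FP | Schedule: 10 min plus 3 h, room temperature | Signal: Fluorescence polarization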
DAGLB inh = DAGLB lipase inhibitors, primary screen, biochemical, fluorescence, HTS. Diacylglycerol lipase-beta (Homo sapiens), Q8NCG7. AID 504411, 2011. inhibition, % at 5.17 µM. HEK293T DAGLB membrane lysate, EnzChek fluorogenic substrate. 340,000 compounds, 0.059% hits; in the data active = inhibition above about 34%;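 also: 0% = enzyme with vehicle and 100% = wells lacking enzyme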
DDE Tn6 FP ctr = counter-screen hit for Tn6 peptide-fibrin DD(E) binding disruption; inhibition, % at 8.3 µM; shares compounds with DDE Tn6 FP inh; AID 720621; TRITC-Tn6 fluorescence polarization displacement; 0% = median of compound wells, not DMSO; 680 compounds, 2% hits;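 active = inhibition above the mean of test compounds lying between the control limits plus 3 SD of those, cut at about 14% in these data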;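 also: 0% = median of compound wells and 100% = wells with Aha-Tn7 blocking peptide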
Tn6 DDE conf = inhibitors of Tn6 peptide binding to fibrin DD(E), confirmation, biochemical, fluorescence polarization, human fibrin, Tn6 probe. inhibition, % at 8.3 µM. shares compounds with DDE Tn6 FP inh. 680 compounds, 10% hits. FP displacement of TRITC-Tn6 peptide from DD(E); 0% = per-plate median of test wells;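 active = inhibition above the mean of compounds lying within the control limits plus 3 SD, cut at about 16% in these data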;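 also: 100% = high control wells holding a competing inhibitor peptide at 10 µM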
Numbers without * were called inactive; . = no result given. Shown are actives, neighbours in structure and some others; about 0.9% of the full set was active somewhere.

SMILES	DDE Tn6 FP inh	PolyA inhibitor	MT1-MMP act inh	SKN-1 block	Tn7 DDE FP	DAGLB inh	DDE Tn6 FP ctr	Tn6 DDE conf
COC(=O)[C@]12C[C@H](CC(=O)N3CCCC3)C(=O)N(CCc3ccc(OC)c(OC)c3)C1=C[C@H](C(C)C)O[C@@H]2C1CC1	-3	.	.	.	1	.	.	.
COc1cccc(NC(=O)c2cc3ccccc3cc2OC)c1	15*	-2	0	4	-2	-3	6	-3
Cc1ccccc1N=C/C=C1/C=C(c2ccccc2)OC(C)(C)O1	7	-12	-10	-2	1	-1	.	.
CC(=O)c1ccc(NC(=S)NCCc2ccc(S(N)(=O)=O)cc2)cc1	15*	3	5	2	4	1	-8	-12
COC(=O)c1cc(C(C)c2c[nH]c3ccccc23)n2ccccc12 (centres undefined)	1	.	.	.	11	.	.	.
Cc1c(C)n(C)c2ccc(C(=O)NCCCN3CCN(C)CC3)cc12	-2	-10	2	18	-3	1	.	.
Cc1ccc(-n2nc(C)c3c2OC(N)=C(C#N)C3c2ccc(F)cc2)cc1 (centres undefined)	-2	-2	8	10	3	7	.	.
CCCc1c(C)c2cc(C)ccc2[nH]c1=O	18*	-6	7	-2	1	2	-1	-5
Cc1ccc(S(=O)(=O)NCCCc2ccc3c(c2)[C@]2(CCC[C@@H](OCc4ccccc4)[C@@H]2NC(=O)CCc2ccccc2)C(=O)N3Cc2ccccc2)cc1	0	.	.	.	-5	.	.	.
CCN1/C(=C/c2ccc3ccccc3[n+]2CC)C=Cc2ccccc21	-1	-5	66	78	-7	25	.	.
COc1ccc(-c2cc(-c3nnc4sc(-c5cccs5)nn34)[nH]n2)cc1	1	.	.	.	-5	.	.	.
COC(=O)[C@H](C(C)C)N(CCc1cn(Cc2ccccc2)nn1)S(=O)(=O)c1ccccc1Br	-5	.	.	.	11	.	.	.
O=C(Cc1ccccc1)NC(NNc1ccccc1)(C(F)(F)F)C(F)(F)F	15*	-6	-8	-11	-3	-4	14*	7
COc1cc(C(=O)NCC(=O)N/N=C/c2ccco2)cc(OC)c1OC	27*	2	1	-5	6	-1	-6	-13
Clc1ccccc1CN1CCN(/N=C/C=C\c2ccco2)CC1	-4	1	2	-5	-7	.	.	.
Cc1ccnc(NC(=S)N2CCC(Nc3cccc(C(F)(F)F)c3)CC2)c1	6	.	.	.	0	.	.	.
COc1cccc(C2SCC(=O)N2c2ccc(C)cc2)c1OC (centres undefined)	2	-20	-7	10	-3	-1	.	.
C[C@H]1COC(=O)[C@@H](Cc2ccc(F)cc2)C/C=C\C[C@@H](CC(=O)NCCO)C(=O)N1	-2	.	0	5	0	-3	.	.
COC(=O)[C@]12C=CCN1[C@H](c1ccc(Cl)cc1)c1c(c3ccccc3n1S(=O)(=O)c1ccc(C)cc1)C2	-2	.	.	.	-3	.	.	.
Cc1cc2cc(CNC(=O)c3ccc(S(=O)(=O)N4CCCC4)cc3)ccc2n1C	60*	-12	16	46*	-4	3	-5	5
Cc1cc2nc3ccc(N(C)C)cc3nc2cc1N	33*	-11	4	83	3	4	-9	65*
Cc1cc(C)c(S(=O)(=O)NCc2cccs2)cc1C	-1	-2	-3	-9	5	-5	.	.
CCOc1ccc2c(CC)cc(=O)oc2c1OCC	-10	0	13	7	4	-5	.	.
COC(=O)c1cc(C(=O)OCC(=O)NC2CCCCCCC2)cc([N+](=O)[O-])c1	17*	.	-3	3	4	-4	9	5
COCCCNC(=O)CSc1nnc(-c2cccnc2)n1C1CCCCC1	2	.	.	.	10	.	.	.
SMILES	DDE Tn6 FP inh	PolyA inhibitor	MT1-MMP act inh	SKN-1 block	Tn7 DDE FP	DAGLB inh	DDE Tn6 FP ctr	Tn6 DDE conf
CCN1/C(=C/c2ccc3cc(C)ccc3[n+]2CC)Sc2cc(C)ccc21	-2	.	-23	56	-15	-12	.	.
Cc1c(C)n(C)c2ccc(C(=O)NCc3cccs3)cc12	35*	7	9	34	-6	0	2	2
O=C(CSc1nc2ccccc2o1)N1CCOCC1	5	13	-4	-1	3	-1	.	.
CCC(C)NC(=O)c1csc2c1CCCCC2 (centres undefined)	19*	-15	5	2	4	-2	1	2
CN1C2=N[C@H](c3ccccc3Br)CC(=O)N2/C(=C\c2ccccc2)[C@@H]1c1ccccc1	1	.	.	.	-5	.	.	.
COc1cccc(CNC(=O)C2=C(C)C(=O)OC23CCC(C)CC3)c1 (centres undefined)	19*	3	0	-7	6	-1	-3	-4
CN(C)c1cccc(O)c1	34*	.	6	47*	-4	-1	0	3
CCN(C(=O)Cn1nnc(-c2ccncc2)n1)c1ccccc1	0	.	.	.	-2	.	.	.
Cc1cc2cc(CNC(=O)CC(C)C)ccc2n1C	16*	9	23	50	-2	-1	-2	-13
